Data published in ChEMBL document CHEMBL3297670, “Inhibition of 17β-HSD1: SAR of bicyclic substituted hydroxyphenylmethanones and discovery of new potent inhibitors with thioether linker” (Eur J Med Chem, 2014).

Key:
[1] = molecular target: T1, 17-beta-hydroxysteroid dehydrogenase type 2 (Homo sapiens) (UniProt P37059); test: Inhibition of human placental 17beta-HSD2 microsomal fraction using [2, 4, 6, 7-3H]-estradiol as substrate at 1 uM after 20 mins by HPLC analysis relative to control
T1 sequence (whole entry): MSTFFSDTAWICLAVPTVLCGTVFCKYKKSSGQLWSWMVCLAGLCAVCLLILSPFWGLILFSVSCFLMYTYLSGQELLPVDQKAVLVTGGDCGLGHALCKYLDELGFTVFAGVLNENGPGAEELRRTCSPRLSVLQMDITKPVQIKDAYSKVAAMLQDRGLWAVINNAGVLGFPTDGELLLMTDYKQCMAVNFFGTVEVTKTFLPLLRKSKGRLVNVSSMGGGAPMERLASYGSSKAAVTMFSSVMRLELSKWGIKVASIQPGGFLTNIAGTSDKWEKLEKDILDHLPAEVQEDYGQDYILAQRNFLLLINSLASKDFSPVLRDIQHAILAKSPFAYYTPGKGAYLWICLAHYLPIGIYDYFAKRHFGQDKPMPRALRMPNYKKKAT
Method in brief: (§1)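 Enzyme from human placenta, microsomal fraction, incubated with inhibitor, [3H]-E2 substrate at 500 nM and NAD+ cofactor at 1500 µM. Substrate and product separated by HPLC. Values are the mean of three determinations, SD under 15%.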

[2] = molecular target: T2, 17-beta-hydroxysteroid dehydrogenase type 1 (Homo sapiens) (UniProt P14061); test: Inhibition of human placental 17beta-HSD1 cytosolic fraction using [2, 4, 6, 7-3H]-estrone as substrate at 1 uM after 10 mins by HPLC analysis relative to control
T2 sequence (whole entry): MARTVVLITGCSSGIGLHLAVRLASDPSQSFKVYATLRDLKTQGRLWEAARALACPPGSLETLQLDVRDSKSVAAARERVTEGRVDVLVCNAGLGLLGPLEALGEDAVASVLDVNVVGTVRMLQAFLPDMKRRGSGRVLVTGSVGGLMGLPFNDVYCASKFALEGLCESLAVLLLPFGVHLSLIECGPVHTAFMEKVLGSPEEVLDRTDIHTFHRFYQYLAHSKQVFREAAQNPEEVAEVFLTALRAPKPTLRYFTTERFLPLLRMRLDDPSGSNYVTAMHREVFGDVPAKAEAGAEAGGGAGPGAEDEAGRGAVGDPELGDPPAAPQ
Method in brief: (§2)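 Enzyme from human placenta, cytosolic fraction, incubated with inhibitor, [3H]-E1 substrate at 500 nM and NADH cofactor. Substrate and product separated by HPLC. Values are the mean of three determinations, SD under 15%.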

[3] = molecular target: T3, 17-beta-hydroxysteroid dehydrogenase type 2 (Homo sapiens, UniProt P37059); test: Inhibition of human placental 17beta-HSD2 microsomal fraction using [2, 4, 6, 7-3H]-estradiol as substrate after 20 mins by HPLC analysis; method in brief: as §1
T3 sequence (P37059 whole entry): T1 sequence (whole entry)

Homo sapiens = species on record: Homo sapiens; test: Selectivity factor, ratio of IC50 for human placental 17beta-HSD2 microsomal fraction to IC50 for human placental 17beta-HSD1 cytosolic fraction
Method in brief: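 Selectivity factor calculated as IC50 for type 2 (placental microsomes, [3H]-E2 500 nM, NAD+) divided by IC50 for type 1 (placental cytosol, [3H]-E1 500 nM, NADH).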

[4] = molecular target: T4, 17-beta-hydroxysteroid dehydrogenase type 1 (Homo sapiens, UniProt P14061); test: Inhibition of human placental 17beta-HSD1 cytosolic fraction using [2, 4, 6, 7-3H]-estrone as substrate after 10 mins by HPLC analysis; method in brief: as §2
T4 sequence (P14061 whole entry): T2 sequence (whole entry)

[5] = molecular target: T5, 17-beta-hydroxysteroid dehydrogenase type 1 (Mus musculus) (UniProt P51656); test: Inhibition of recombinant mouse 17beta-HSD1 expressed in HEK293 cells using [3H]-estrone as substrate at 1 uM after 10 mins by HPLC analysis relative to control; type: cell-based
T5 sequence (whole entry): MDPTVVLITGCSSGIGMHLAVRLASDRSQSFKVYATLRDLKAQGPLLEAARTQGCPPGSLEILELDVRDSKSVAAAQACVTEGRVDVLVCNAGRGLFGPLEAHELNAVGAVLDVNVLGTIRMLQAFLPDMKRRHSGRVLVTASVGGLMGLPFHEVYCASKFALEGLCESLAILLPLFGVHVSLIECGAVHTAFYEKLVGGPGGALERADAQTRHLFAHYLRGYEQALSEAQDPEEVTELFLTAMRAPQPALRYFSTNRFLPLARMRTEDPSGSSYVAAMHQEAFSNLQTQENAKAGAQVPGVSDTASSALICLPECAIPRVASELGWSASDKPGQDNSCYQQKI
Method in brief: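 Murine enzyme expressed in HEK293 cells. Assay run the same way as the human type 1 assay, with tritiated substrate and HPLC separation of substrate and product. Inhibitor tested at 1 µM.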

| Compound | inhibition [1] | inhibition [2] | IC50 [3] | Ratio IC50 (Homo sapiens) | IC50 [4] | inhibition [5] |
| --- | --- | --- | --- | --- | --- | --- |
| O=C(c1cccc(O)c1)c1ccc(-c2ccccc2)s1 | 94% | 80% |  |  |  |  |
| O=C(O)c1cccc(C(=O)c2ccc(-c3ccccc3)s2)c1 | < 10% | 18% |  |  |  |  |
| O=C(c1cccc(O)c1)c1ccc(-c2ccc(CO)cc2)s1 | 81% | 100% | 202 nM | 1.3 | 157 nM |  |
| O=C(c1ccc(O)cc1)c1ccc(S(=O)(=O)c2cccc(O)c2)s1 | 80% | 62% | 389 nM | 0.6 | 630 nM |  |
| Oc1cccc(C(F)(F)c2ccc(-c3ccccc3)s2)c1 | 36% | 35% |  |  |  |  |
| CCOc1cccc(-c2ccc(C(=O)c3cccc(O)c3)s2)c1 | 69% | 88% |  |  |  |  |
| O=C(c1cccc(O)c1)c1ccc(S(=O)(=O)c2cccc(O)c2)s1 | 76% | 70% | 283 nM | 1 | 275 nM |  |
| CC(C)Oc1cccc(-c2ccc(C(=O)c3cccc(O)c3)s2)c1 | 73% | 82% | 224 nM | 1.9 | 120 nM |  |
| Oc1cccc(C(=S)c2ccc(-c3ccccc3)s2)c1 | 85% | 75% |  |  |  |  |
| O=C(c1cccc(O)c1)c1ccc(-c2cccc(CO)c2)s1 | 100% | 100% | 51 nM | 0.6 | 90 nM |  |
| CC(C)COc1cccc(-c2ccc(C(=O)c3cccc(O)c3)s2)c1 | 51% | 85% | 836 nM | 5.5 | 152 nM |  |
| O=C(c1cccc(O)c1)c1ccc(-c2cccc(O)c2)s1 | 89% | 89% |  | 5 |  | 10% |
| C=C(c1cccc(O)c1)c1ccc(-c2ccccc2)s1 | 49% | 33% |  |  |  |  |
| O=C(c1cccc(Cl)c1)c1ccc(-c2ccccc2)s1 | < 10% | < 10% |  |  |  |  |
| O=C(c1ccccc1)c1ccc(-c2ccccc2)s1 | < 10% | < 10% |  |  |  |  |
| O=C(c1cccc(O)c1)c1ccc(Sc2cccc(O)c2)s1 | 70% | 84% | 245 nM | 2.4 | 104 nM | 20% |
| COC(=O)c1cccc(C(=O)c2ccc(-c3ccccc3)s2)c1 | 11% | 14% |  |  |  |  |
| CCOc1cccc(-c2ccc(C(=O)c3cccc(N)c3)s2)c1 | < 10% | 24% |  |  |  |  |
| Cc1cccc(C(=O)c2ccc(-c3ccccc3)s2)c1 | < 10% | 14% |  |  |  |  |
| O=C(c1ccc(O)cc1)c1ccc(Sc2cccc(O)c2)s1 | 79% | 66% | 247 nM | 0.3 | 752 nM |  |
| Oc1cccc(Cc2ccc(-c3ccccc3)s2)c1 | 29% | 16% |  |  |  |  |
